These results are taken from ChEMBL document CHEMBL2062472, “N-(2-oxo-3-oxetanyl)carbamic acid esters as N-acylethanolamine acid amidase inhibitors: synthesis and structure-activity and structure-property relationships” (J Med Chem, 2012).

The nature of data set [1]: Apparent Half life of the compound in 0.01 M phosphate-buffered saline at pH 7.4. Format: physicochemical. To be noted: read-out: t1/2(app). An outline of the steps: (§1)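 Compound (from DMSO stock; 1% DMSO final) incubated at 1–100 μM final at 37 °C with shaking, ionic strength 0.15 M, in 0.01 M PBS pH 7.4 or 0.01 M phosphate buffer pH 5.0. Aliquots taken over time were analysed by RP-HPLC. Apparent t1/2 came from pseudo-first-order rate constants (linear regression of log[compound] vs time), reported as mean ± SD of three experiments.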

The nature of data set [2]: Apparent Half life of the compound in 0.01 M phosphate buffer at pH 5. The note with it: read-out: t1/2(app). The class given is physicochemical. The essentials: as §1
Another data set has as its target Albumin (Bos taurus, UniProt P02769). Description: Apparent half life of the compound in bovine serum albumin in phosphate-buffered saline at pH 7.4. The class given is ADME. The note with it: cattle, read-out: t1/2(app). An outline of the steps:
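Compound incubated at 5–100 μM final (1% DMSO) at 37 °C in 20 mg/mL bovine serum albumin in PBS pH 7.4. Aliquots were quenched with 2 volumes of CH3CN, centrifuged, and analysed by RP-HPLC. Apparent t1/2 came from pseudo-first-order regression of log[compound] vs time.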

A short description of data set [3]: Apparent half life of the compound in rat plasma by HPLC analysis. Format: ADME, cell-free. The note with it: read-out: t1/2(app) (converted). An outline of the steps:
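Pooled heparinized plasma from male Wistar rats was diluted to 80% (v/v) with PBS pH 7.4. Compound was added at 5–100 μM final (1% DMSO) and incubated at 37 °C with shaking. Aliquots were quenched with 2 volumes of CH3CN, centrifuged, and analysed by RP-HPLC. t1/2 came from log[compound]-vs-time regression, as mean ± SD of three experiments.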

A short description of data set [4]: Apparent Half life of the compound in 0.01 M phosphate buffer at pH 5 in presence of 3 mM DTT. The note with it: read-out: t1/2(app).
Data set [5] can be described thus: Drug degradation in 0.01 M phosphate-buffered saline at pH 7.4 assessed as N-acylated L-serine product formation by HPLC-UV-MS analysis. Format: physicochemical. The note with it: buffer. The essentials:
(§2)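 Compound incubated at 37 °C in 0.01 M phosphate buffer pH 5.0 or 0.01 M PBS pH 7.4 (μ = 0.15 M; 1% DMSO) for up to 3 days. Degradation products were followed by RP-HPLC-UV and ESI-MS on a C18 column with acetonitrile/10 mM ammonium acetate (pH 7.0) mobile phase. Products were quantified against calibration curves of pure standards.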

Data set [6] in a line: Drug degradation in 0.01 M phosphate buffer at pH 5 assessed as N-acylated L-serine product formation by HPLC-UV-MS analysis. Format: physicochemical. The essentials: as §2
A short description of data set [7]: Drug degradation in 0.01 M phosphate buffer at pH 5 assessed as N-(2-Naphthoyl)-L-serine product formation at > 2 hrs by HPLC-UV-MS analysis. The class given is physicochemical. To be noted: pH 5, 2 h. An outline of the steps:
as §2

A short description of data set [8]: Drug degradation in 0.01 M phosphate buffer at pH 5 assessed as 2-Naphtholic acid product formation at > 2 hrs by HPLC-UV-MS analysis. To be noted: pH 5, 2 h. Format: physicochemical. An outline of the steps: as §2
A short description of data set [9]: Drug degradation in 0.01 M phosphate-buffered saline at pH 7.4 assessed as N-(2-Naphthoyl)-L-serine product formation by HPLC-UV-MS analysis. Format: physicochemical. To be noted: buffer. The essentials:
as §2

Data set [10] in a line: Drug degradation in 0.01 M phosphate-buffered saline at pH 7.4 assessed as 2-naphtholic acid product formation after 24 hrs by HPLC-UV-MS analysis. The class given is physicochemical. The note with it: buffer, pH 7.4, 24 h. An outline of the steps:
as §2

Data set [11] in a line: Drug degradation in 0.01 M phosphate buffer at pH 5 assessed as O-(2-naphthoyl)-L-serine product formation by HPLC-UV-MS analysis. The class given is physicochemical. An outline of the steps: as §2
A short description of data set [12]: Drug degradation in 0.01 M phosphate buffer at pH 5 assessed as time required for N-(2-Naphthoyl)-L-serine product formation by HPLC-UV-MS analysis. The class given is physicochemical. An outline of the steps: as §2
The nature of data set [13]: Drug degradation in 0.01 M phosphate buffer at pH 5 assessed as time required for O-(2-naphthoyl)-L-serine product formation by HPLC-UV-MS analysis. The class given is physicochemical. An outline of the steps:
as §2

The target in data set [14] is T1, N-acylethanolamine-hydrolyzing acid amidase (Rattus norvegicus, UniProt Q5KTC7).
T1 sequence (Q5KTC7 whole entry): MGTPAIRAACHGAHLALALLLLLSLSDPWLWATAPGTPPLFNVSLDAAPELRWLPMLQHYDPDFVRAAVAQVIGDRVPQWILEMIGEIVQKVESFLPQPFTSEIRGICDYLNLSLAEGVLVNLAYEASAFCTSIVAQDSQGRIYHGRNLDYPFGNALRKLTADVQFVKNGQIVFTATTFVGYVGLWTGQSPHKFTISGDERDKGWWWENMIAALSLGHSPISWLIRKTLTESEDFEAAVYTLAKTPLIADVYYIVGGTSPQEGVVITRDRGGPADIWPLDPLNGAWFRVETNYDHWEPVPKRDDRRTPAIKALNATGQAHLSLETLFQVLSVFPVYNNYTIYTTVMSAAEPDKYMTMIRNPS
Description: Inhibition of rat recombinant NAAA expressed in HEK293 cells using heptadecenoylethanolamide as substrate after 30 mins by LC/MS analysis. The class given is cell-based. The essentials:
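Recombinant rat NAAA incubated 30 min at 37 °C in 50 mM sodium hydrogen phosphate buffer pH 5.0 containing 0.1% Triton X-100, 3 mM DTT and heptadecenoylethanolamide substrate (50 mM as printed). The reaction was stopped with cold methanol containing 1 nmol heptadecanoic acid. Product was measured by LC/MS with negative ESI, selected ion monitoring at m/z 267.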

Sequence of Albumin (P02769 whole entry): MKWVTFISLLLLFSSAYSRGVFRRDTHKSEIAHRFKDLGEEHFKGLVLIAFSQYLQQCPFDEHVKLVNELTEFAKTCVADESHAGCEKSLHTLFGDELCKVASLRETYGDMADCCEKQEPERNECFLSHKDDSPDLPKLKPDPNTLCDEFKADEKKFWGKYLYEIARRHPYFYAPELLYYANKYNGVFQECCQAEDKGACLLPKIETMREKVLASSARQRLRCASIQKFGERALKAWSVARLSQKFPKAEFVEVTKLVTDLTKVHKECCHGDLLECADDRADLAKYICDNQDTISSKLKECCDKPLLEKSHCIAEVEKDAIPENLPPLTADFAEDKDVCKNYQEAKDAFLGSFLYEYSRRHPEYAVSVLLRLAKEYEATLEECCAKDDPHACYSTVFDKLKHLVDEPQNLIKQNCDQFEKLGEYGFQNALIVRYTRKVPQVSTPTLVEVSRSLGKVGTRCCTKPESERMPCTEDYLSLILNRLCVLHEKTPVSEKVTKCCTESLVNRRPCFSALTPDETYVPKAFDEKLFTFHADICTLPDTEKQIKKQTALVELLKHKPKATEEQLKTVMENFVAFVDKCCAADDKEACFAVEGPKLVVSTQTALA

Regarding `O=C(N[C@H]1COC1=O)OCc1ccccc1`, the half-life in [1] is 26.7 min; in data set [2], 39.2 min; at Albumin, 1.2 min; in data set [3], < 0.167 min; in [4], 30.5 min.

For `O=C(CCc1ccccc1)N[C@H]1COC1=O`, the half-life is 18 min in data set [1]; 23.1 min in data set [2]; 7 min at Albumin; < 0.167 min in [3]; 19 min in data set [4]. For the same compound, the Drug degradation result in data set [5] and in [6] was “Active” throughout.

For the compound `C[C@H]1OC(=O)[C@H]1NC(=O)CCc1ccccc1`, the half-life in [1] is 73.8 min; in data set [2], 135 min; at Albumin, 16 min; in data set [3], < 0.167 min; in [4] it was 100 min. Further, the Drug degradation entry in [5] and in data set [6] was “Active” in each case.

Take `O=C1OCC1CCCCc1ccccc1` (stereo not drawn): the half-life in [1] is 93.5 min; in [2], 115 min; on Albumin, 15.1 min; in [3] it was 0.233 min; in [4] it was 114 min.

In the case of `O=C(N[C@H]1COC1=O)c1ccc2ccccc2c1`, the Drug degradation result in data set [7], in data set [8], in [5], in [6], in [9] and in [10] was “Active” each time. Further, the Drug degradation result in data set [11] is “Active”. Also, the half-life was 9.8 min in data set [1]; 19 min in data set [2]; < 1 min at Albumin; < 0.167 min in data set [3]; 15.9 min in data set [4]. Moreover, the Time result in data set [12] and in data set [13] was “<= 2 hr” throughout.

As for `CCOC(=O)c1ccc2cc(C(=O)N[C@H]3COC3=O)ccc2c1`, the half-life in [1] was 12.1 min; in [2], 25.1 min; at Albumin it was 3.2 min; in data set [3] it was 1.25 min; in data set [4] it was 20.9 min. For the same compound, the Drug degradation result in data set [5] and in [6] was “Active” throughout.

As for `COc1ccc2cc(C(=O)N[C@H]3COC3=O)ccc2c1`, the half-life in data set [1] was 8.2 min; in data set [2] it was 18.1 min; on Albumin, < 1 min; in data set [3] it was 0.483 min; in [4], 19.1 min. The Drug degradation entry in [5] and in data set [6] was “Active” throughout.

For the compound `O=C(N[C@H]1COC1=O)c1ccc(C(=O)Oc2ccccc2)cc1`, the half-life in data set [1] was 9.8 min; in data set [2], 23.7 min; at Albumin it was 2.7 min; in data set [3], < 0.167 min; in data set [4], 19.5 min. For the same compound, the Drug degradation entry in data set [5] and in [6] was “Active” in each case.

As to `O=C(N[C@H]1COC1=O)c1ccc(OCc2ccccc2)cc1`, the half-life in data set [1] was 13.4 min; in data set [2], 23.2 min; at Albumin, 5.8 min; in data set [3], 1.08 min; in data set [4], 18.8 min. In addition, the Drug degradation entry in data set [5] and in [6] was “Active” in each case.

On to `O=C(N[C@H]1COC1=O)c1ccc(-c2ccccc2)cc1`, for which the half-life is 12.6 min in data set [1]; 28.4 min in data set [2]; 3.3 min on Albumin; 0.533 min in data set [3]; 20.9 min in data set [4]. The Drug degradation entry in data set [5] and in data set [6] was “Active” throughout.

As for `O=C(N[C@@H](CO)C(=O)O)OCc1ccccc1`, in data set [14], the concentration for half-maximal inhibition (IC50) is > 100 µM.

Regarding `C[C@@H]1OC(=O)[C@@H]1NC(=O)OCCCCCc1ccccc1`, the half-life is 110 min in data set [1]; 194 min in data set [2]; 11.4 min on Albumin; < 0.167 min in data set [3]; 134 min in data set [4]. Moreover, the IC50 in data set [14] is 0.13 µM.

Consider `O=C(N[C@@H]1COC1=O)OCc1ccccc1`, for which the IC50 in [14] came out at 0.7 µM.

In the case of `CC(C)(C)OC(=O)N[C@H]1COC1=O`, the half-life is 33.7 min in data set [1]; 43.4 min in data set [2]; 19.6 min at Albumin; < 0.167 min in data set [3]; 39 min in data set [4]. Moreover, the IC50 in [14] was 0.58 µM.

`CC(C)(C)OC(=O)N[C@@H]1COC1=O`: the IC50 in data set [14] is 0.5 µM.

Take `O=C(NCc1ccccc1)N[C@H]1COC1=O`: the half-life in [1] is 3.3 min; in data set [2], 29.7 min; at Albumin, 4.6 min; in data set [3] it was < 0.167 min; in [4] it was 25.1 min. Besides, the IC50 in data set [14] was found to be 15 µM.

Consider `O=C(NCc1ccccc1)N[C@@H]1COC1=O`, for which, in [14], the IC50 came out at 49.2 µM.

For `C[C@H]1OC(=O)[C@H]1NC(=O)OCc1ccccc1`, in data set [14], the IC50 is 10 µM.

With `C[C@@H]1OC(=O)[C@@H]1NC(=O)OCc1ccccc1`, the half-life in data set [1] is 108 min; in [2] it was 185 min; on Albumin it was 5.1 min; in data set [3], < 0.167 min; in data set [4], 127 min. Besides, the IC50 in [14] is 1 µM.

Consider `C[C@H]1OC(=O)[C@H]1NC(=O)OC(C)(C)C`, for which the half-life in [1] was 143 min; in data set [2], 217 min; on Albumin it was 121 min; in data set [3], 0.217 min; in data set [4], 149 min. Also, the IC50 in [14] is > 80 µM.

Take `C[C@@H]1OC(=O)[C@H]1NC(=O)OC(C)(C)C`: the half-life is 80.7 min in data set [1]; 93.8 min in data set [2]; 87.7 min at Albumin; < 0.167 min in [3]; 80.4 min in data set [4]. In addition, the half-inhibitory concentration (IC50) in data set [14] stood at 0.19 µM.

In the case of `C[C@H]1OC(=O)[C@@H]1NC(=O)OC(C)(C)C`, the half-inhibitory concentration (IC50) in [14] was determined as 4.9 µM.

Regarding `O=C(N[C@H](CO)C(=O)O)OCc1ccccc1`, the half-inhibitory concentration (IC50) in [14] is > 100 µM.

As to `O=C(NC1CCC1=O)OCc1ccccc1` (racemic), in data set [14], the half-maximal inhibitory concentration (IC50) is > 100 µM.

For `O=C(NC1CCC1)OCc1ccccc1` [CYCLOBUTYLCARBAMIC ACID BENZYL ESTER], the IC50 in data set [14] is > 100 µM.
